In ChEMBL document CHEMBL1799953, “Backbone cyclic peptide inhibitors of protein kinase B (PKB/Akt)” (J Med Chem, 2011):
pIC50: −log10 of the molar value. *1 amine or outer side, *2 acyl side, *3 side chain or, on linkers, in order; H or OH if unused. Where a SMILES comes first, the peptide text is derived from it. Bridges are numbered along the chain shown (N, C = ends). [ ]: non-standard residue; d: D form. N(6-aminohexyl)Gly = O=C(CN(CCCCCCN[*:3])[*:1])[*:2]; NGly(3-aminopropyl) = O=C(CN(CCCN[*:3])[*:1])[*:2]; N(2-Aminoethyl)Gly = O=C(CN(CCN[*:3])[*:1])[*:2]; Heptanedioyl = O=C(CCCCCC(=O)[*:2])[*:1]; Adipoyl = O=C(CCCCC(=O)[*:2])[*:1]; Glutaryl = O=C(CCCC(=O)[*:2])[*:1]; Gly(N-(CH2)6NH2) = NCCCCCCNCC(=O)O; Gly(N-2-aminoethyl) = NCCNCC(=O)O; Cha = N[C@@H](CC1CCCCC1)C(=O)O; Gly(N(CH2)3NH2) = NCCCNCC(=O)O; Suc = O=C(CCC(=O)[*:2])[*:1]; hLeu = CC(C)CC[C@H](N)C(=O)O; Nva = CCC[C@H](N)C(=O)O; Dap = NC[C@H](N)C(=O)O; CO = O=C([*:1])[*:2]; Nlys = NCCCCNCC(=O)O

Columns and labels:
[1] = target: T1, RAC-alpha serine/threonine-protein kinase (Homo sapiens, UniProt P31749); test: Inhibition of Akt using RPRTSSF peptide and [gamma32]ATP by cell-free radioactive assay
T1 sequence (P31749 whole entry): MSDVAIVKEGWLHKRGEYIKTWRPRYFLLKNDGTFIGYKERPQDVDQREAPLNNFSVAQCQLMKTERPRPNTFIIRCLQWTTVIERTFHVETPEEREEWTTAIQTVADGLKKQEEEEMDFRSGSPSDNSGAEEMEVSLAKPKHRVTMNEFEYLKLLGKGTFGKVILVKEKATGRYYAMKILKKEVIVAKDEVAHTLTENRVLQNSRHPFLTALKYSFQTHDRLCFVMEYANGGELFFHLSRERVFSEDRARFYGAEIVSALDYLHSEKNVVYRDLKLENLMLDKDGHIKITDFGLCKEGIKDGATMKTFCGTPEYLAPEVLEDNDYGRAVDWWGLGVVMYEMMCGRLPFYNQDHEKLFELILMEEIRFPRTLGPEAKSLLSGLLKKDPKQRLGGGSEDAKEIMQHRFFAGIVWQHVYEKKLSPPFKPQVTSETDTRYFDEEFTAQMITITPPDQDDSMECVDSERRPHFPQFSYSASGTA
Procedure, shortened: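 Same reaction: HisΔPHPKBEEEFlag (0.005 units), 50 mM Hepes pH 7.4, 0.1 mM EGTA, 0.1% 2-mercaptoethanol, 10 mM magnesium acetate, 3 μM RPRTSSF, 10 μM [γ32P]ATP. Peptide stock concentration determined by UV spectrophotometry; reference peptide run in every assay.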

[2] = target: T1, RAC-alpha serine/threonine-protein kinase; test: Inhibition of Akt using RPRTSSF peptide and [gamma32]ATP at 0.625 uM by cell-free radioactive assay relative to control
[3] = target: T1, RAC-alpha serine/threonine-protein kinase; test: Inhibition of Akt using RPRTSSF peptide and [gamma32]ATP at 5 uM by cell-free radioactive assay relative to control
Procedure, shortened: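 Cell-free 32P kinase assay: HisΔPHPKBEEEFlag (0.005 units, one-step Ni-NTA partial purification), 50 mM Hepes pH 7.4, 0.1 mM EGTA, 0.1% 2-mercaptoethanol, 10 mM magnesium acetate, 3 μM RPRTSSF substrate, 10 μM [γ32P]ATP (1 μCi/well). Inhibitor at 5 μM. Activity loss expressed as percent of uninhibited reaction.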

Compound	pIC50 [1]	inhibition [2]	inhibition [3]
CCC[C@H](NC(=O)[C@H](CCCN=C(N)N)NC(=O)[C@H](CN)NC(=O)[C@@H](N)CCCN=C(N)N)C(=O)N[C@@H](Cc1ccc(O)cc1)C(=O)N[C@@H](CN)C(=O)N[C@@H](CCC(C)C)C(N)=O	6.07	–	–
CCC[C@H](NC(=O)[C@H](CCCN=C(N)N)NC(=O)[C@H](CCCCN)NC(=O)[C@@H](N)CCCN=C(N)N)C(=O)N[C@@H](Cc1ccc(O)cc1)C(=O)N[C@@H](CN)C(=O)N[C@@H](CCC(C)C)C(N)=O	5.67	–	–
CCC[C@H](NC(=O)[C@H](CCCNC(=N)N)NC(=O)[C@@H]1CCCN1C(=O)[C@@H](N)CCCNC(=N)N)C(=O)N[C@@H](Cc1ccc(O)cc1)C(=O)N[C@@H](CN)C(=O)N[C@@H](CCC(C)C)C(N)=O	–	36%	–
CCC[C@H](NC(=O)[C@H](CCCN=C(N)N)NC(=O)[C@H](CC1CCCCC1)NC(=O)[C@@H](N)CCCN=C(N)N)C(=O)N[C@@H](Cc1ccc(O)cc1)C(=O)N[C@@H](CN)C(=O)N[C@@H](CCC(C)C)C(N)=O (H-R[Cha]R[Nva]Y[Dap][hLeu]-NH2)	6.02	–	–
CCC[C@H](NC(=O)[C@H](CCCN=C(N)N)NC(=O)CN(CCCN)C(=O)[C@@H](N)CCCN=C(N)N)C(=O)N[C@@H](Cc1ccc(O)cc1)C(=O)N[C@@H](CN)C(=O)N[C@@H](CCC(C)C)C(=O)N(CCN)CC(N)=O (H-R[Gly(N(CH2)3NH2)]R[Nva]Y[Dap][hLeu][Gly(N-2-aminoethyl)]-NH2)	6.49	–	–
CCC[C@H](NC(=O)[C@H](CCCNC(=N)N)NC(=O)CN(CCCN)C(=O)[C@@H](N)CCCNC(=N)N)C(=O)N[C@@H](Cc1ccc(O)cc1)C(=O)N[C@@H](CN)C(=O)N[C@@H](CCC(C)C)C(=O)N(CCN)CC(N)=O (H-R[Gly(N(CH2)3NH2)]R[Nva]Y[Dap][hLeu][Gly(N-2-aminoethyl)]-NH2)	–	76%	–
CCC[C@H](NC(=O)[C@H](CCCNC(=N)N)NC(=O)CN(CCCN)C(=O)[C@@H](N)CCCNC(=N)N)C(=O)N[C@@H](Cc1ccc(O)cc1)C(=O)N[C@@H](CN)C(=O)N[C@@H](CCC(C)C)C(=O)N(CCCCCCN)CC(N)=O (H-R[Gly(N(CH2)3NH2)]R[Nva]Y[Dap][hLeu][Gly(N-(CH2)6NH2)]-NH2)	–	51%	–
CCC[C@H](NC(=O)[C@H](CCCN=C(N)N)NC(=O)CN(CCN)C(=O)[C@@H](N)CCCN=C(N)N)C(=O)N[C@@H](Cc1ccc(O)cc1)C(=O)N[C@@H](CN)C(=O)N[C@@H](CCC(C)C)C(=O)N(CCCN)CC(N)=O (H-R[Gly(N-2-aminoethyl)]R[Nva]Y[Dap][hLeu][Gly(N(CH2)3NH2)]-NH2)	6.60	–	–
CCC[C@H](NC(=O)[C@H](CCCN=C(N)N)NC(=O)CN(CCN)C(=O)[C@@H](N)CCCN=C(N)N)C(=O)N[C@@H](Cc1ccc(O)cc1)C(=O)N[C@@H](CN)C(=O)N[C@@H](CCC(C)C)C(=O)N(CCCCN)CC(N)=O (H-R[Gly(N-2-aminoethyl)]R[Nva]Y[Dap][hLeu][Nlys]-NH2)	6.75	–	–
CCC[C@H](NC(=O)[C@H](CCCN=C(N)N)NC(=O)CN(CCCCCCN)C(=O)[C@@H](N)CCCN=C(N)N)C(=O)N[C@@H](Cc1ccc(O)cc1)C(=O)N[C@@H](CN)C(=O)N[C@@H](CCC(C)C)C(=O)N(CCN)CC(N)=O (H-R[Gly(N-(CH2)6NH2)]R[Nva]Y[Dap][hLeu][Gly(N-2-aminoethyl)]-NH2)	6.49	–	–
CCC[C@H](NC(=O)[C@H](CCCN=C(N)N)NC(=O)CN(CCCCCCN)C(=O)[C@@H](N)CCCN=C(N)N)C(=O)N[C@@H](Cc1ccc(O)cc1)C(=O)N[C@@H](CN)C(=O)N[C@@H](CCC(C)C)C(=O)N(CCCCN)CC(N)=O (H-R[Gly(N-(CH2)6NH2)]R[Nva]Y[Dap][hLeu][Nlys]-NH2)	6.80	–	–
CCC[C@@H]1NC(=O)[C@H](CCCNC(=N)N)NC(=O)CN(C(=O)[C@@H](N)CCCNC(=N)N)CCNC(=O)NCCCCCCN(CC(N)=O)C(=O)[C@H](CCC(C)C)NC(=O)[C@H](CN)NC(=O)[C@H](Cc2ccc(O)cc2)NC1=O (H-R[N(2-Aminoethyl)Gly]R[Nva]Y[Dap][hLeu][N(6-aminohexyl)Gly]-NH2; linker 2-8 via CO)	6.54	–	100%
CCC[C@@H]1NC(=O)[C@H](CCCNC(=N)N)NC(=O)CN(C(=O)[C@@H](N)CCCNC(=N)N)CCNC(=O)NCCCN(CC(N)=O)C(=O)[C@H](CCC(C)C)NC(=O)[C@H](CN)NC(=O)[C@H](Cc2ccc(O)cc2)NC1=O (H-R[N(2-Aminoethyl)Gly]R[Nva]Y[Dap][hLeu][NGly(3-aminopropyl)]-NH2; linker 2-8 via CO)	6.04	–	98%
CCC[C@@H]1NC(=O)[C@H](CCCN=C(N)N)NC(=O)CN(C(=O)[C@@H](N)CCCN=C(N)N)CCNC(=O)NCCCCN(CC(N)=O)C(=O)[C@H](CCC(C)C)NC(=O)[C@H](CN)NC(=O)[C@H](Cc2ccc(O)cc2)NC1=O (H-R[N(2-Aminoethyl)Gly]R[Nva]Y[Dap][hLeu][Nlys]-NH2; linker 2-8 via CO)	6.55	–	–
CCC[C@@H]1NC(=O)[C@H](CCCNC(=N)N)NC(=O)CN(C(=O)[C@@H](N)CCCNC(=N)N)CCCCCCNC(=O)NCCCN(CC(N)=O)C(=O)[C@H](CCC(C)C)NC(=O)[C@H](CN)NC(=O)[C@H](Cc2ccc(O)cc2)NC1=O (H-R[N(6-aminohexyl)Gly]R[Nva]Y[Dap][hLeu][NGly(3-aminopropyl)]-NH2; linker 2-8 via CO)	6.80	–	100%
CCC[C@@H]1NC(=O)[C@H](CCCN=C(N)N)NC(=O)CN(C(=O)[C@@H](N)CCCN=C(N)N)CCCCCCNC(=O)NCCCCN(CC(N)=O)C(=O)[C@H](CCC(C)C)NC(=O)[C@H](CN)NC(=O)[C@H](Cc2ccc(O)cc2)NC1=O (H-R[N(6-aminohexyl)Gly]R[Nva]Y[Dap][hLeu][Nlys]-NH2; linker 2-8 via CO)	6.55	–	–
CCC[C@@H]1NC(=O)[C@H](CCCNC(=N)N)NC(=O)CN(C(=O)[C@@H](N)CCCNC(=N)N)CCCNC(=O)NCCCCCCN(CC(N)=O)C(=O)[C@H](CCC(C)C)NC(=O)[C@H](CN)NC(=O)[C@H](Cc2ccc(O)cc2)NC1=O (H-R[NGly(3-aminopropyl)]R[Nva]Y[Dap][hLeu][N(6-aminohexyl)Gly]-NH2; linker 2-8 via CO)	6.49	–	100%
CCC[C@@H]1NC(=O)[C@H](CCCN=C(N)N)NC(=O)CN(C(=O)[C@@H](N)CCCN=C(N)N)CCCNC(=O)NCCCN(CC(N)=O)C(=O)[C@H](CCC(C)C)NC(=O)[C@H](CN)NC(=O)[C@H](Cc2ccc(O)cc2)NC1=O (H-R[NGly(3-aminopropyl)]R[Nva]Y[Dap][hLeu][NGly(3-aminopropyl)]-NH2; linker 2-8 via CO)	6.23	–	–
CCC[C@H](NC(=O)[C@H](CCCN=C(N)N)NC(=O)CN(CCCCN)C(=O)[C@@H](N)CCCN=C(N)N)C(=O)N[C@@H](Cc1ccc(O)cc1)C(=O)N[C@@H](CN)C(=O)N[C@@H](CCC(C)C)C(=O)N(CCN)CC(N)=O (H-R[Nlys]R[Nva]Y[Dap][hLeu][Gly(N-2-aminoethyl)]-NH2)	6.66	–	–
CCC[C@@H]1NC(=O)[C@H](CCCNC(=N)N)NC(=O)CN(C(=O)[C@@H](N)CCCNC(=N)N)CCCCNC(=O)NCCCCN(CC(N)=O)C(=O)[C@H](CCC(C)C)NC(=O)[C@H](CN)NC(=O)[C@H](Cc2ccc(O)cc2)NC1=O (H-R[Nlys]R[Nva]Y[Dap][hLeu][Nlys]-NH2; linker 2-8 via CO)	6.77	–	100%
CCC[C@@H]1NC(=O)[C@H](CCCNC(=N)N)NC(=O)[C@@H]2CCCN2C(=O)[C@H](CCCNC(=N)N)NC(=O)CCCC(=O)NCCCCCCN(CC(N)=O)C(=O)[C@H](CCC(C)C)NC(=O)[C@H](CN)NC(=O)[C@H](Cc2ccc(O)cc2)NC1=O (RPR[Nva]Y[Dap][hLeu][N(6-aminohexyl)Gly]-NH2; linker N-8 via Glutaryl)	–	–	32%
CCC[C@@H]1NC(=O)[C@H](CCCNC(=N)N)NC(=O)[C@@H]2CCCN2C(=O)[C@H](CCCNC(=N)N)NC(=O)CCCCCC(=O)NCCCCCCN(CC(N)=O)C(=O)[C@H](CCC(C)C)NC(=O)[C@H](CN)NC(=O)[C@H](Cc2ccc(O)cc2)NC1=O (RPR[Nva]Y[Dap][hLeu][N(6-aminohexyl)Gly]-NH2; linker N-8 via Heptanedioyl)	–	–	30%
CCC[C@@H]1NC(=O)[C@H](CCCNC(=N)N)NC(=O)[C@@H]2CCCN2C(=O)[C@H](CCCNC(=N)N)NC(=O)CCC(=O)NCCCCCCN(CC(N)=O)C(=O)[C@H](CCC(C)C)NC(=O)[C@H](CN)NC(=O)[C@H](Cc2ccc(O)cc2)NC1=O (RPR[Nva]Y[Dap][hLeu][N(6-aminohexyl)Gly]-NH2; linker N-8 via Suc)	–	–	25%
CCC[C@@H]1NC(=O)[C@H](CCCNC(=N)N)NC(=O)[C@@H]2CCCN2C(=O)[C@H](CCCNC(=N)N)NC(=O)CCCCC(=O)NCCCCN(CC(N)=O)C(=O)[C@H](CCC(C)C)NC(=O)[C@H](CN)NC(=O)[C@H](Cc2ccc(O)cc2)NC1=O (RPR[Nva]Y[Dap][hLeu][Nlys]-NH2; linker N-8 via Adipoyl)	–	–	18%
CCC[C@@H]1NC(=O)[C@H](CCCNC(=N)N)NC(=O)[C@@H]2CCCN2C(=O)[C@H](CCCNC(=N)N)NC(=O)CCCC(=O)NCCCCN(CC(N)=O)C(=O)[C@H](CCC(C)C)NC(=O)[C@H](CN)NC(=O)[C@H](Cc2ccc(O)cc2)NC1=O (RPR[Nva]Y[Dap][hLeu][Nlys]-NH2; linker N-8 via Glutaryl)	–	–	14%
CCC[C@@H]1NC(=O)[C@H](CCCNC(=N)N)NC(=O)[C@@H]2CCCN2C(=O)[C@H](CCCNC(=N)N)NC(=O)CCCCCC(=O)NCCCCN(CC(N)=O)C(=O)[C@H](CCC(C)C)NC(=O)[C@H](CN)NC(=O)[C@H](Cc2ccc(O)cc2)NC1=O (RPR[Nva]Y[Dap][hLeu][Nlys]-NH2; linker N-8 via Heptanedioyl)	–	–	16%
CCC[C@@H]1NC(=O)[C@H](CCCNC(=N)N)NC(=O)[C@@H]2CCCN2C(=O)[C@H](CCCNC(=N)N)NC(=O)CCC(=O)NCCCCN(CC(N)=O)C(=O)[C@H](CCC(C)C)NC(=O)[C@H](CN)NC(=O)[C@H](Cc2ccc(O)cc2)NC1=O (RPR[Nva]Y[Dap][hLeu][Nlys]-NH2; linker N-8 via Suc)	–	–	13%
